Experimental data taken from ChEMBL document CHEMBL5143722, “Antimicrobial Peptides against Multidrug-Resistant Pseudomonas aeruginosa Biofilm from Cystic Fibrosis Patients” (J Med Chem, 2022).
Active and inactive are the calls of the source. The calls are words filed in the database; no cut-off is given here.

How the values were obtained:
Pseudomonas aeruginosa [1] = assay: Induction of biofilm degradation of Pseudomonas aeruginosa clinical isolate 40 at 50 uM incubated for 1 hr by crystal violet staining analysis relative to control; format: functional
Summary of the method: (§1)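 Bacteria at 1 × 10^6 CFU/mL in BM2 grown static at 37 °C for 24 h to form biofilm. Wells rinsed of unattached cells, then exposed for 1 h to serial peptide dilutions (1.56–50 μM). Washed, stained with 0.1% crystal violet, A590 read. Biomass given as % of untreated biofilm; no-bacteria wells as blanks. At least three biological repeats.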

Pseudomonas aeruginosa [2] = assay: Antibiofilm activity against Pseudomonas aeruginosa clinical isolate 99 assessed as inhibition of biofilm formation at sub-inhibitory concentration incubated for 24 hrs by crystal violet staining based microtiter plate method; format: functional, organism-based
Summary of the method: (§2)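 Washed overnight cultures in BM2 medium at 1 × 10^6 CFU/mL with 2-fold serial peptide dilutions in a U-bottom 96-well plate. Incubated 24 h at 37 °C without agitation. Unattached cells washed off, then 0.1% crystal violet stain read at 590 nm. No-bacteria blanks. Biomass expressed as % of untreated biofilm. At least three biological repeats.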

Pseudomonas aeruginosa [3] = assay: Induction of biofilm degradation of Pseudomonas aeruginosa clinical isolate 52 at 50 uM incubated for 1 hr by crystal violet staining analysis relative to control; format: functional; summary of the method: as §1
Pseudomonas aeruginosa [4] = assay: Induction of biofilm degradation of Pseudomonas aeruginosa clinical isolate 24 at sub MIC concentration incubated for 1 hr by crystal violet staining analysis; format: functional; summary of the method: as §1
Pseudomonas aeruginosa [5] = assay: Antibiofilm activity against Pseudomonas aeruginosa clinical isolate 25 assessed as inhibition of biofilm formation at sub-inhibitory concentration incubated for 24 hrs by crystal violet staining based microtiter plate method; format: functional, organism-based; summary of the method: as §2
Pseudomonas aeruginosa [6] = assay: Antibiofilm activity against Pseudomonas aeruginosa clinical isolate 24 assessed as inhibition of biofilm formation at sub-inhibitory concentration incubated for 24 hrs by crystal violet staining based microtiter plate method; format: functional, organism-based; summary of the method: as §2
Pseudomonas aeruginosa [7] = assay: Induction of biofilm degradation of Pseudomonas aeruginosa clinical isolate 53 at 50 uM incubated for 1 hr by crystal violet staining analysis relative to control; format: functional; summary of the method: as §1
Pseudomonas aeruginosa [8] = assay: Induction of biofilm degradation of Pseudomonas aeruginosa clinical isolate 59 at 50 uM incubated for 1 hr by crystal violet staining analysis relative to control; format: functional
Summary of the method: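 Inoculum of 1 × 10^6 CFU/mL was grown 24 h at 37 °C without agitation to form biofilm. Wells were rinsed of unattached bacteria and exposed for 1 h to serial peptide dilutions (1.56–50 μM). They were then washed, stained with 0.1% crystal violet, and read at 590 nm with no-bacteria blanks. Biomass is given as % of untreated biofilm.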

Pseudomonas aeruginosa [9] = assay: Induction of biofilm degradation of Pseudomonas aeruginosa clinical isolate 238 at 50 uM incubated for 1 hr by crystal violet staining analysis relative to control; format: functional; summary of the method: as §1
Pseudomonas aeruginosa [10] = assay: Antibiofilm activity against Pseudomonas aeruginosa clinical isolate 72 assessed as inhibition of biofilm formation at sub-inhibitory concentration incubated for 24 hrs by crystal violet staining based microtiter plate method; format: functional, organism-based; summary of the method: as §2
Pseudomonas aeruginosa [11] = assay: Antibiofilm activity against Pseudomonas aeruginosa clinical isolate 46 assessed as inhibition of biofilm formation at sub-inhibitory concentration incubated for 24 hrs by crystal violet staining based microtiter plate method; format: functional, organism-based; summary of the method: as §2
Pseudomonas aeruginosa [12] = assay: Induction of biofilm degradation of Pseudomonas aeruginosa clinical isolate 172 at 50 uM incubated for 1 hr by crystal violet staining analysis relative to control; format: functional; summary of the method: as §1
Pseudomonas aeruginosa [13] = assay: Antibiofilm activity against Pseudomonas aeruginosa clinical isolate 629 assessed as inhibition of biofilm formation at sub-inhibitory concentration incubated for 24 hrs by crystal violet staining based microtiter plate method; format: functional, organism-based; summary of the method: as §2
Pseudomonas aeruginosa [14] = assay: Induction of biofilm degradation of Pseudomonas aeruginosa clinical isolate 72 at 50 uM incubated for 1 hr by crystal violet staining analysis relative to control; format: functional; summary of the method: as §1
Pseudomonas aeruginosa [15] = assay: Inhibition of biofilm formation of Pseudomonas aeruginosa clinical isolate 24 derived from cystic fibrosis patient sputum at 0.78 to 25 uM by crystal violet based staining analysis; format: functional, organism-based; conditions: dose 0.78-25 µM
Summary of the method: (§3)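 CF patient sputum diluted 10-fold with BM2, bacteria added with serial peptide dilutions starting from the highest MIC per isolate. Inoculum suspension 1 × 10^6 CFU/mL. Incubated 24 h at 37 °C without agitation. Unattached cells washed away, then 0.1% crystal violet staining and A590. Biomass given as % of untreated, with no-bacteria blanks.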

Pseudomonas aeruginosa [16] = assay: Antibiofilm activity against Pseudomonas aeruginosa clinical isolate 82 in basal medium 2 at 12.5 to 100 uM incubated for 24 hrs by resazurin staining based microtiter plate method; format: functional, organism-based; conditions: dose 12.5-100 µM
Pseudomonas aeruginosa [17] = assay: Induction of biofilm degradation of Pseudomonas aeruginosa clinical isolate 629 at 50 uM incubated for 1 hr by crystal violet staining analysis relative to control; format: functional; summary of the method: as §1
Pseudomonas aeruginosa [18] = assay: Antibiofilm activity against Pseudomonas aeruginosa clinical isolate 71 assessed as inhibition of biofilm formation at sub-inhibitory concentration incubated for 24 hrs by crystal violet staining based microtiter plate method; format: functional, organism-based; summary of the method: as §2
[19] = tested on: Pseudomonas aeruginosa PAO1; assay: Induction of biofilm degradation of Pseudomonas aeruginosa PAO1 in cystic fibrosis patient sputum at 10 uM incubated for 48 hr by resazurin staining based confocal microscopy analysis
Pseudomonas aeruginosa [20] = assay: Induction of biofilm degradation of Pseudomonas aeruginosa clinical isolate 251 at 50 uM incubated for 1 hr by crystal violet staining analysis; format: functional; summary of the method: as §1
Pseudomonas aeruginosa [21] = assay: Induction of biofilm degradation of Pseudomonas aeruginosa clinical isolate 71 at 50 uM incubated for 1 hr by crystal violet staining analysis relative to control; format: functional; summary of the method: as §1
Pseudomonas aeruginosa [22] = assay: Induction of biofilm degradation of Pseudomonas aeruginosa clinical isolate 40 at sub MIC concentration incubated for 1 hr by crystal violet staining analysis; format: functional; summary of the method: as §1
Pseudomonas aeruginosa [23] = assay: Induction of biofilm degradation of Pseudomonas aeruginosa clinical isolate 29 at 50 uM incubated for 1 hr by crystal violet staining analysis relative to control; format: functional; summary of the method: as §1
Pseudomonas aeruginosa [24] = assay: Inhibition of biofilm formation of Pseudomonas aeruginosa clinical isolate 24 derived from cystic fibrosis patient sputum at 0.09 to 3.12 uM by crystal violet based staining analysis; format: functional, organism-based; conditions: dose 0.09-3.12 µM; summary of the method: as §3
Pseudomonas aeruginosa [25] = assay: Induction of biofilm degradation of Pseudomonas aeruginosa clinical isolate 59 at <12.5 uM incubated for 1 hr by crystal violet staining analysis; format: functional; summary of the method: as §1
Pseudomonas aeruginosa [26] = assay: Antibiofilm activity against Pseudomonas aeruginosa clinical isolate 46 in basal medium 2 at 12.5 to 100 uM incubated for 24 hrs by resazurin staining based microtiter plate method; format: functional, organism-based; conditions: dose 12.5-100 µM
Pseudomonas aeruginosa [27] = assay: Inhibition of biofilm formation of Pseudomonas aeruginosa clinical isolate 82 derived from cystic fibrosis patient sputum at 0.09 to 3.12 uM by crystal violet based staining analysis; format: functional, organism-based; conditions: dose 0.09-3.12 µM; summary of the method: as §3
Pseudomonas aeruginosa [28] = assay: Antibiofilm activity against Pseudomonas aeruginosa clinical isolate 53 assessed as inhibition of biofilm formation at sub-inhibitory concentration incubated for 24 hrs by crystal violet staining based microtiter plate method; format: functional, organism-based; summary of the method: as §2
Pseudomonas aeruginosa [29] = assay: Antibiofilm activity against Pseudomonas aeruginosa PAO1 in basal medium 2 at 12.5 to 100 uM incubated for 24 hrs by resazurin staining based microtiter plate method; format: functional, organism-based; conditions: dose 12.5-100 µM
Pseudomonas aeruginosa [30] = assay: Induction of biofilm degradation of Pseudomonas aeruginosa clinical isolate 99 at 50 uM incubated for 1 hr by crystal violet staining analysis relative to control; format: functional; summary of the method: as §1
Pseudomonas aeruginosa [31] = assay: Induction of biofilm degradation of Pseudomonas aeruginosa PAO1 at 50 uM incubated for 1 hr by crystal violet staining analysis relative to control; format: functional; summary of the method: as §1
Pseudomonas aeruginosa [32] = assay: Induction of biofilm degradation of Pseudomonas aeruginosa clinical isolate 995 at 50 uM incubated for 1 hr by crystal violet staining analysis relative to control; format: functional; summary of the method: as §1
Pseudomonas aeruginosa [33] = assay: Induction of biofilm degradation of Pseudomonas aeruginosa clinical isolate 53 at sub MIC concentration incubated for 1 hr by crystal violet staining analysis; format: functional; summary of the method: as §1
Pseudomonas aeruginosa [34] = assay: Induction of biofilm degradation of Pseudomonas aeruginosa clinical isolate 24 incubated for 1 hr by crystal violet staining analysis relative to control; format: functional; conditions: dose 50.0 µM; summary of the method: as §1
Pseudomonas aeruginosa [35] = assay: Induction of biofilm degradation of Pseudomonas aeruginosa clinical isolate 25 at 50 uM incubated for 1 hr by crystal violet staining analysis relative to control; format: functional; summary of the method: as §1
Pseudomonas aeruginosa [36] = assay: Antibiofilm activity against Pseudomonas aeruginosa clinical isolate 24 in basal medium 2 at 12.5 to 100 uM incubated for 24 hrs by resazurin staining based microtiter plate method; format: functional, organism-based; conditions: dose 12.5-100 µM
Pseudomonas aeruginosa [37] = assay: Inhibition of biofilm formation of Pseudomonas aeruginosa PAO1 in patient derived CF-sputum at 0.09 to 3.12 uM by crystal violet based staining analysis; format: functional, organism-based; conditions: dose 0.09-3.12 µM; summary of the method: as §3
Pseudomonas aeruginosa [38] = assay: Induction of biofilm degradation of Pseudomonas aeruginosa clinical isolate 46 at 50 uM incubated for 1 hr by crystal violet staining analysis relative to control; format: functional; summary of the method: as §1
Pseudomonas aeruginosa [39] = assay: Induction of biofilm degradation of Pseudomonas aeruginosa clinical isolate 82 at 50 uM incubated for 1 hr by crystal violet staining analysis relative to control; format: functional; summary of the method: as §1

Q: Which Activity (Pseudomonas aeruginosa [1]) does the source give for `CC(C)C[C@H](NC(=O)[C@H](CC(C)C)NC(=O)[C@H](CC(C)C)NC(=O)[C@H](CC(C)C)NC(=O)[C@H](CCCCN)NC(=O)[C@H](CCCCN)NC(=O)[C@H](CCCCN)NC(=O)[C@H](CCCCN)NC(=O)[C@H](CCCCN)NC(=O)[C@H](CCCCN)NC(=O)[C@H](CC(C)C)NC(=O)[C@H](CC(C)C)NC(=O)[C@H](CC(C)C)NC(=O)[C@H](CC(C)C)NC(=O)[C@@H](N)CC(C)C)C(N)=O` here?
A: The Activity was 60%.

Q: And the inhibition (Pseudomonas aeruginosa [2])?
A: Its inhibition is “Active”.

Q: And the Activity (Pseudomonas aeruginosa [3])?
A: Its Activity is 60%.

Q: What about the Activity (Pseudomonas aeruginosa [4]) of the same compound?
A: Its Activity is “Active”.

Q: What about the inhibition (Pseudomonas aeruginosa [5]) of the same compound?
A: Its inhibition is “Active”.

Q: What about the inhibition (Pseudomonas aeruginosa [6]) of the same compound?
A: Its inhibition is “Active”.

Q: And the Activity (Pseudomonas aeruginosa [7])?
A: The Activity was 60%.

Q: And the Activity (Pseudomonas aeruginosa [8])?
A: The Activity was 40%.

Q: And the Activity (Pseudomonas aeruginosa [9])?
A: Its Activity is 60%.

Q: What about the inhibition (Pseudomonas aeruginosa [10]) of the same compound?
A: Its inhibition is “Active”.

Q: What about the inhibition (Pseudomonas aeruginosa [11]) of the same compound?
A: The inhibition was “Active”.

Q: And the Activity (Pseudomonas aeruginosa [12])?
A: The Activity was 60%.

Q: And the inhibition (Pseudomonas aeruginosa [13])?
A: The inhibition was “Active”.

Q: What about the Activity (Pseudomonas aeruginosa [14]) of the same compound?
A: Its Activity is 60%.

Q: What about the inhibition (Pseudomonas aeruginosa [15]) of the same compound?
A: Its inhibition is “Active”.

Q: And the Activity (Pseudomonas aeruginosa [16])?
A: Its Activity is “Active”.

Q: And the Activity (Pseudomonas aeruginosa [17])?
A: Its Activity is 60%.

Q: And the inhibition (Pseudomonas aeruginosa [18])?
A: The inhibition was “Active”.

Q: What about the Activity [19] of the same compound?
A: The Activity was “Active”.

Q: What about the Activity (Pseudomonas aeruginosa [20]) of the same compound?
A: The Activity was 60%.

Q: What about the Activity (Pseudomonas aeruginosa [21]) of the same compound?
A: The Activity was 60%.

Q: And the Activity (Pseudomonas aeruginosa [22])?
A: Its Activity is “Active”.

Q: What about the Activity (Pseudomonas aeruginosa [23]) of the same compound?
A: The Activity was 60%.

Q: And the inhibition (Pseudomonas aeruginosa [24])?
A: Its inhibition is “Active”.

Q: What about the Activity (Pseudomonas aeruginosa [25]) of the same compound?
A: Its Activity is “Active”.

Q: And the Activity (Pseudomonas aeruginosa [26])?
A: The Activity was “Active”.

Q: What about the inhibition (Pseudomonas aeruginosa [27]) of the same compound?
A: Its inhibition is “Active”.

Q: What about the inhibition (Pseudomonas aeruginosa [28]) of the same compound?
A: The inhibition was “Active”.

Q: What about the Activity (Pseudomonas aeruginosa [29]) of the same compound?
A: Its Activity is “Active”.

Q: And the Activity (Pseudomonas aeruginosa [30])?
A: The Activity was 60%.

Q: What about the Activity (Pseudomonas aeruginosa [31]) of the same compound?
A: The Activity was 60%.

Q: And the Activity (Pseudomonas aeruginosa [32])?
A: The Activity was 60%.

Q: What about the Activity (Pseudomonas aeruginosa [33]) of the same compound?
A: Its Activity is “Active”.

Q: What about the Activity (Pseudomonas aeruginosa [34]) of the same compound?
A: The Activity was 60%.

Q: What about the Activity (Pseudomonas aeruginosa [35]) of the same compound?
A: The Activity was 60%.

Q: What about the Activity (Pseudomonas aeruginosa [36]) of the same compound?
A: Its Activity is “Active”.

Q: What about the inhibition (Pseudomonas aeruginosa [37]) of the same compound?
A: The inhibition was “Active”.

Q: And the Activity (Pseudomonas aeruginosa [38])?
A: The Activity was 60%.

Q: And the Activity (Pseudomonas aeruginosa [39])?
A: The Activity was 60%.
